# SKN-1 block: C. elegans SKN-1 inhibition. hit rate 0.49% among 360,000. AID 624304. inhibition, % at 21.8 µM. C. elegans VP596 Pgst-4::GFP/RFP ratio, acrylamide-induced, 24 h;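 active = interference check ratio from 0.5 to 1.5 plus GFP to RFP signal ratio inhibition reaching or exceeding a fixed threshold, cut at about 30% in these data, passing the limit was not always enough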
# Rev-erbA mod: modulators of human Rev-erb alpha DNA binding | P20393 | Rev-erbα–FITC-DNA binding, fluorescence polarization, 90 min | activity, % at 10 µM | hit rate 0.79% among 370,000 | AID 1259318;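 active = activity above about 14%, limit read from the data; passing the limit was not always enough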;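 note: 0% = DMSO wells with 35 nM protein and 100% = DMSO wells with 750 nM protein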
# PG9 Ab binder: PG9 antibody binding by small molecule. TR-FRET gp120-PG9 antibody binding. inhibition, % at 6.7 µM. hit rate 0.43% among 360,000; in the data active = inhibition above about 8.5%
# MT1-MMP act inh: MT1-MMP (human) activation inhibition; hit rate 0.061% among 360,000; GFP/RFP ratio change, % at 20 µM; HT1080 RFP-PRO-GFP cells, GFP/RFP ratio fluorescence, overnight; percent of plate control window, DMSO zero; P50281; AID 651647;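 active = GFP/RFP ratio change of at least 30% with cell ATP level not reduced by more than half and red fluorescence within 50% of control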
#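 Read-out: GFP/RFP fluorescence ratio; Test system: RFP-PRO-GFP reporter HT1080 cells; Compound dosing: single-point 20 µM compound, 1% DMSO; Times: overnight compound exposure at 37 °C.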
# NR2E3 ag-1: agonists of human NR2E3 nuclear receptor; Q9Y5X4; CHO-S Gal4-NCOR/VP16-NR2E3 two-hybrid, luciferase; inhibition of corepressor binding, % at 3.98 µM; hit rate 0.35% among 360,000;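 active = inhibition above the mean of all tested compounds plus 3 SD, cut at about 70% in these data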;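 note: 0% = DMSO with NR2E3 transfected cells and 100% = cells lacking NR2E3 construct; higher means lower luciferase signal from less NR2E3 corepressor binding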
# Target sequence (Q9Y5X4 whole entry, looked up, the tested form may be a part): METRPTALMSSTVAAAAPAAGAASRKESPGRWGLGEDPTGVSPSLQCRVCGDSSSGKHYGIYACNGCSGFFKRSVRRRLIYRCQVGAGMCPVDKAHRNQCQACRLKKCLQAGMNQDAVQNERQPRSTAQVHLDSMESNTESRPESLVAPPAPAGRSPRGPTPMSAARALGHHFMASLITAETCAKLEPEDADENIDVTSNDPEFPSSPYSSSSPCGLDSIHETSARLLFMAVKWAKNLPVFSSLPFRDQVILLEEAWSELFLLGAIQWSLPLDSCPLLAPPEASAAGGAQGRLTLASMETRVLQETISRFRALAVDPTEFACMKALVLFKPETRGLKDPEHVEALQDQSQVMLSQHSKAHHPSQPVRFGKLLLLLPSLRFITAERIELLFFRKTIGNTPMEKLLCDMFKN
# NR2E3 ag-2: agonists of human nuclear receptor NR2E3. hit rate 0.12% among 320,000. GST-NR2E3/biotin-RetCOR TR-FRET, 1536-well. Q9Y5X4. inhibition of corepressor binding, % at 4.78 µM;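 active = percent inhibition above the cutoff of mean plus 3 SD of all tested compounds, set per screening campaign, cut at about 20% in these data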;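 note: 0% = DMSO wells and 100% = biotin wells as full block of FRET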
#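 System: GST-tagged NR2E3 plus biotinylated RetCOR corepressor; Amount: 1.35 nM GST-tagged NR2E3 final; Dosing: single nominal compound dose of 4.8 µM; Schedule: 5 h incubation at 4 °C; Technique: TR-FRET with europium anti-GST and streptavidin-D2, 340 nm excitation; Controls: biotin wells as high control, 0.6% DMSO wells as low control.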
# The depositor's hits bear a star; / = not tested or not shown. Sampled rows, rich in hits. Any-hit rate of the full collection: about 1.9%.
SMILES,SKN-1 block,Rev-erbA mod,PG9 Ab binder,MT1-MMP act inh,NR2E3 ag-1,NR2E3 ag-2
COc1cccc(CN(C)C(=O)c2cccc(S(=O)(=O)N3CCN(c4ccccc4)CC3)c2)c1,-5,4,-1,3,44,/
CCOC(=O)C(Oc1ccc2c(-c3ccc(OC)cc3)cc(=O)oc2c1C)c1ccccc1 (stereo not given),36*,3,0,-13,3,2
Cc1ccc(-c2nc(CSCC(=O)N3CCCC3)c(C)o2)cc1,-19,-4,0,2,-3,-3
O=C(NCc1ccccc1)[C@H]1CCCN1C(=O)[C@H]1CCCN1C(=O)C1CCCCC1,/,0,0,/,/,/
COc1cc(CCC(=O)OCC(=O)Nc2ccc(F)cc2F)cc(OC)c1OC,40*,-1,-1,0,7,4
NNc1nnc2c3cc(F)ccc3n(Cc3ccccc3)c2n1,11,4,-1,9,-28,2
O=[N+]([O-])c1ccc2nc(N3CCCC3)sc2c1,39*,4,1,2,-60,4
COc1cc(/C=C2/SC(=S)NC2=O)ccc1OS(=O)(=O)c1ccc(C)cc1,3,/,/,-11,77*,-3
CN1C(=O)[C@H]2[C@@H](c3ccc(C(F)(F)F)cc3)N[C@]3(CCCN(Cc4ccc(Cl)cc4)C3=O)[C@H]2C1=O,2,7,-2,3,5,/
Cn1nnnc1Sc1ncnc2scc(-c3cccc(C(F)(F)F)c3)c12,2,2,0,-12,42,/
O=C(O)c1ccc(CSc2nnc(-c3ccco3)o2)cc1,12,0,-3,1,-8,2
CC1(C)O[C@@H]2CC3C4CCC5=CC(=O)C=C[C@]5(C)[C@@]4(F)[C@@H](O)C[C@]3(C)[C@]2(C(=O)CO)O1 (stereo not given in full),/,0,/,/,/,/
CN1CCc2c(sc3c2C(=O)NC(c2ccccc2)N3)C1 (stereo not given),47*,-3,-2,-12,-22,1
COc1ccc(-n2c(SCC(=O)NCC3CCCO3)nc3n[nH]c(C)c3c2=N)cc1 (stereo not given),-28,-6,0,1,0,0
CC(C)c1ccc(N(CC(=O)Nc2ccc(S(=O)(=O)N3CCOCC3)cc2)S(C)(=O)=O)cc1,40*,-6,0,4,-1,5
CC1(C)Cc2c(c(-c3ccccc3)nc3[nH][nH]c(=O)c23)CO1,10,-6,-5,1,-3,-1
O=C(Nc1nccs1)c1ccc(-c2ccc(Cl)cc2)o1,41*,17,1,4,-122,2
O=C(COC(=O)c1ccc(Cl)nc1)Nc1ccc2ccccc2c1,47*,-2,-1,5,-23,/
Brc1ccc(-c2cn3cccnc3n2)cc1,48*,0,-1,-3,-90,6
O=C(Nc1nccs1)c1ccc(-c2ccccc2[N+](=O)[O-])o1,36*,3,-4,1,-109,4
COc1ccc(NC(=O)CNC(=O)c2cccs2)cc1Cl,-3,3,-2,-4,-33,2
CCC(C)(C)C(=O)Nc1ncc(S(=O)(=O)c2ccc([N+](=O)[O-])cc2)s1,36*,0,-2,2,-4,1
CCC(NC(=O)CCCN1C(=O)COc2ccc(C)cc21)c1ccccc1 (stereo not given),/,-5,/,/,/,/
CC(C)COc1ccc(-c2nnc(-c3ccco3)o2)cc1,43*,-3,1,4,-182,0
O=C(Nc1nccs1)c1ccc2ccccc2c1,44*,0,-3,4,-136,3
SMILES,SKN-1 block,Rev-erbA mod,PG9 Ab binder,MT1-MMP act inh,NR2E3 ag-1,NR2E3 ag-2
O=C1Nc2c(Cl)cc(Cl)cc2C12Nc1ccccc1S2 (stereo not given),/,2,-1,/,/,/
Fc1ccc(CSc2nnc(-c3ccco3)o2)cc1,71*,0,1,1,-34,-1
Cc1ccc(C(=O)NC2CCCCN(Cc3cccc(F)c3)C2=O)cc1 (stereo not given),/,4,/,/,/,/
O=C(O)c1ccccc1-c1ccccc1C(=O)Nc1ccc2c(c1)oc(=O)c1ccccc12,36*,-8,-2,1,-2,/
O=C(c1ccccc1)c1coc2c1C(=O)c1ccccc1C2=O,0,-1,2,1,-28,-2
CC(NCc1ccccc1)C1COc2ccccc2O1 (stereo not given),-4,1,-3,1,-22,0

# High-throughput results as filed in PubChem BioAssay.
